# Published values pooled from the literature.
# Protocols differ between the studies behind these lines.
# USP51: Ubiquitin carboxyl-terminal hydrolase 51 (USP51, Homo sapiens, UniProt Q70EK9)
# Lyn: Tyrosine-protein kinase Lyn (Lyn, Mus musculus, UniProt P25911)
# CA12: Carbonic anhydrase 12 (CA12, Homo sapiens, UniProt O43570)
# SLC6A3: Sodium-dependent dopamine transporter (SLC6A3, Homo sapiens, UniProt Q01959)
# DRD3: D(3) dopamine receptor (DRD3, Homo sapiens, UniProt P35462)
# Slc6a1: Sodium- and chloride-dependent GABA transporter 1 (Slc6a1, Rattus norvegicus, UniProt P23978)
Compound,target,read-out,mode,technique,cell line,concentration,inhibition [%]
COc1ccc(C(C)=O)c(O)c1,USP51,enzyme activity,inhibitor,,,5 µM,18
CCN(CC)CCNC(=O)c1c(C)[nH]c(/C=C2\C(=O)Nc3ccc(F)cc32)c1C,Lyn,enzyme activity,inhibitor,,,0.3 µM,40
CCOC(=O)C1CSc2[nH]c(=O)sc2C1c1cn(-c2ccccc2)nc1-c1ccc(Cl)cc1 (stereo not shown),CA12,enzyme activity,inhibitor,absorbance,,10 nM,27.6
CC1CCC(C(C)C)C(O)C1 (racemic),USP51,enzyme activity,inhibitor,,,5 µM,37
O=C(c1ccc(Cl)cc1)N(Cc1ccccc1)C1CCCCC1,"Urotensin-2 receptor (UTS2R, Homo sapiens, UniProt Q9UKP6)",cell-free assay,,,,10 µM,27.3
Clc1ccc(C(c2ccccc2)c2nnnn2CCCCN2CCN(CC=Cc3ccccc3)CC2)cc1 (stereo not shown),SLC6A3,transporter uptake,inhibitor,,HEK293,1 µM,82.2
C=CCn1c(SCC(=O)NC2=NN(c3ccccc3)C(=O)C2)nnc1-c1cccs1,DRD3,enzyme activity,inhibitor,,,10 µM,-4.7
CC(C)(COP(=O)(O)OP(=O)(O)OC[C@H]1O[C@@H](n2cnc3c(N)ncnc32)[C@H](O)[C@@H]1OP(=O)(O)O)[C@@H](O)C(=O)NCCC(=O)NCCS,"Histone acetyltransferase KAT2A (KAT2A, Homo sapiens, UniProt Q92830)",enzyme activity,inhibitor,mobility shift,,10 µM,29
O=C1CC(N2CCN(Cc3ccccc3)CC2)C(=O)N1c1ccc2c(c1)OCCO2 (stereo not shown),DRD3,enzyme activity,inhibitor,,,10 µM,-26
Nc1[nH]cnc2ncnc1-2,USP51,enzyme activity,inhibitor,,,5 µM,33
Fc1ccc(C(c2ccc(F)cc2)c2nnnn2CCCCN2CCC(Cc3ccc(Cl)c(Cl)c3)CC2)cc1,SLC6A3,transporter uptake,inhibitor,,HEK293,1 µM,68.9
CS(=O)(=O)c1ccc(Nc2ccc3c(c2)OCO3)c([N+](=O)[O-])c1,"Solute carrier family 2, facilitated glucose transporter member 5 (SLC2A5, Homo sapiens, UniProt P22732)",transporter uptake,inhibitor,,MCF7,25 µM,~90
FC(F)(F)c1cccc(-c2ccc(CNCCCN3CCOCC3)o2)c1,DRD3,enzyme activity,inhibitor,,,10 µM,50.7
Fc1ccc(C(c2ccc(F)cc2)c2nnnn2CCCCN2CCC(CCCc3ccccc3)CC2)cc1,SLC6A3,transporter uptake,inhibitor,,HEK293,1 µM,53.4
CCOC(=O)C1CSc2[nH]c(=O)sc2C1c1cn(-c2ccccc2)nc1-c1ccc(OC)cc1 (stereo not shown),CA12,enzyme activity,inhibitor,absorbance,,10 nM,17.1
O=C(Nc1ccc(S(=O)(=O)N2CCC(Cl)CC2)cc1)c1ccc([N+](=O)[O-])o1,Slc6a1,ligand displacement,,radioligand,,10 µM,17
O=C1NC(=S)C(=Cc2cn(-c3ccccc3)nc2-c2ccc(Br)cc2)S1,CA12,enzyme activity,inhibitor,absorbance,,0.1 µM,11.1
Cc1ccc(C(C)C)c(OCC(O)CN2CCN(c3ccccc3F)CC2)c1 (stereo not shown),DRD3,enzyme activity,inhibitor,,,10 µM,20.4
CC(C)=CCC[C@](C)(O)[C@H]1CC[C@]2(C)[C@@H]1[C@H](O)C[C@@H]1[C@@]3(C)CC[C@H](O[C@@H]4O[C@H](CO)[C@@H](O)[C@H](O)[C@H]4O[C@@H]4O[C@H](CO)[C@@H](O)[C@H](O)[C@H]4O)C(C)(C)[C@@H]3CC[C@]12C,USP51,enzyme activity,inhibitor,,,5 µM,0
CC(=O)Nc1ccc(N2CC(O)=C(c3nc4ccccc4[nH]3)C2=N)cc1,DRD3,enzyme activity,inhibitor,,,10 µM,-23.2
CCCOC(=O)c1cc(O)c(O)c(O)c1,USP51,enzyme activity,inhibitor,,,5 µM,97
Clc1ccc(C(c2ccccc2)c2nnnn2CCCCN2CCN(CCCc3ccccc3)CC2)cc1 (stereo not shown),SLC6A3,transporter uptake,inhibitor,,HEK293,1 µM,81.6
CCOC(=O)C1CSc2[nH]c(=O)sc2C1c1cn(-c2ccccc2)nc1-c1ccccc1 (stereo not shown),CA12,enzyme activity,inhibitor,absorbance,,10 µM,72.5
CCn1c2ccccc2c2cc(CNCCCN3CCOCC3)ccc21,DRD3,enzyme activity,inhibitor,,,10 µM,13.5
Clc1ccc(C(c2ccccc2)c2nnnn2CCCCN2CCN(CCc3ccccc3)CC2)cc1 (stereo not shown),SLC6A3,transporter uptake,inhibitor,,HEK293,1 µM,62.1
Oc1cccc(Nc2nc(-c3ccc(F)cc3F)cs2)c1,"Peroxisome proliferator-activated receptor gamma (PPARG, Homo sapiens, UniProt P37231)",cell-free assay,,,,10 µM,86.5
CCOC(=O)C1CSc2[nH]c(=O)sc2C1c1cn(-c2ccccc2)nc1-c1ccc(C)cc1 (stereo not shown),CA12,enzyme activity,inhibitor,absorbance,,10 µM,83.1
CNC(=O)c1cc(Oc2ccc(NC(=O)Nc3ccc(Cl)c(C(F)(F)F)c3)cc2)ccn1,Lyn,enzyme activity,inhibitor,,,0.3 µM,37
O=C(c1ccccc1Cl)N1CCN(CCNc2cc(=O)oc3ccccc23)CC1,DRD3,enzyme activity,inhibitor,,,10 µM,-5.2
c1ccc(C2CCN(CCCCn3nnnc3C(c3ccccc3)c3ccccc3)CC2)cc1,SLC6A3,transporter uptake,inhibitor,,HEK293,1 µM,93.9
O=C(c1ccc(F)cc1)N(Cc1ccccc1)C1CCCCC1,Slc6a1,transporter uptake,,,,10 µM,4
COc1ccc([C@@H]2CC(=O)c3c(O)cc(O[C@@H]4O[C@H](CO[C@@H]5O[C@@H](C)[C@H](O)[C@@H](O)[C@H]5O)[C@@H](O)[C@H](O)[C@H]4O)cc3O2)cc1O,USP51,enzyme activity,inhibitor,,,5 µM,30
Clc1ccc(C(c2ccc(Cl)cc2)c2nnnn2CCCCN2CCC(c3ccccc3)CC2)cc1,SLC6A3,transporter uptake,inhibitor,,HEK293,1 µM,90.1
O=C(CO)[C@@H](O)[C@H](O)[C@H](O)CO,USP51,enzyme activity,inhibitor,,,5 µM,97
CCOC(=O)C1CSc2[nH]c(=O)sc2C1c1cn(-c2ccccc2)nc1-c1ccc(Br)cc1 (stereo not shown),CA12,enzyme activity,inhibitor,absorbance,,100 µM,92.1
Cc1ccc(Nc2nccc(N(C)c3ccc4c(C)n(C)nc4c3)n2)cc1S(N)(=O)=O,Lyn,enzyme activity,inhibitor,,,10 µM,97
O=c1c(-c2ccc(O)cc2)coc2cc(O[C@@H]3O[C@H](CO)[C@@H](O)[C@H](O)[C@H]3O)ccc12,USP51,enzyme activity,inhibitor,,,5 µM,39
N#CC1CSc2[nH]c(=O)sc2C1c1cn(-c2ccccc2)nc1-c1ccc(Br)cc1 (stereo not shown),CA12,enzyme activity,inhibitor,absorbance,,10 µM,84.7
c1ccc(CCCC2CCN(CCCCn3nnnc3C(c3ccccc3)c3ccccc3)CC2)cc1,SLC6A3,transporter uptake,inhibitor,,HEK293,1 µM,63
COc1ccc(CCN2C(=O)CC(N3CCN(c4ccc(Cl)cc4)CC3)C2=O)cc1OC (stereo not shown),DRD3,enzyme activity,inhibitor,,,10 µM,-14.6
